High-throughput results (PubChem)
Only some compounds are listed: those with a hit (about 3.5% of all), similar ones and a draw of the others.
MrgX1 agonist: human MrgX1 receptor agonism, primary screen. Q96LB2. MrgX1-HEK293 cells, Fluo-4 calcium fluorescence, agonist mode; stronger effect = higher value. B-score at 10 µM. 0.44% of 310,000 active;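 active = calcium response B-score plate-corrected fluorescence ratio at least 3 library SD, with starting fluorescence B-score inside 5 SD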
Target sequence (Q96LB2 whole entry, looked up): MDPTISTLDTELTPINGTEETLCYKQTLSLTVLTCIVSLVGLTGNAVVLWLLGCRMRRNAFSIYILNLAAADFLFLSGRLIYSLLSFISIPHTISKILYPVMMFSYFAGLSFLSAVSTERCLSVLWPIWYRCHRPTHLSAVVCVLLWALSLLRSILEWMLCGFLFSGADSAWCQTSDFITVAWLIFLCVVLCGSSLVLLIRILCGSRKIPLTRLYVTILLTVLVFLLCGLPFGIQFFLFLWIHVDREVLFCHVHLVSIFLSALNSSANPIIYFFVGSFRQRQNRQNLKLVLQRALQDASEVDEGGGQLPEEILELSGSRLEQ
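times = overnight plating, then 30 min 37 °C plus 30 min room-temperature dye loading | assay system = stable human MrgX1 HEK293 cell line | input = fifteen thousand cells per well | signal = kinetic calcium dye fluorescence, Fluo-4 NW | dosing = compound delivered in addition one of three | read-out = B-scored fluorescence response ratio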
RGS4 pot: potentiators or activators of RGS4; HEK293 M3R/inducible RGS4, carbachol calcium flux Fluo4; stronger effect = lower value; B-score at 10 µM; 0.92% of 310,000 active;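 active = B-score of the integrated calcium signal more than 4 SD below the library mean, with starting fluorescence not abnormally high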;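 also: negative B-score means reduced calcium response which marks RGS4 activation or potentiation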
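test system = M3R-expressing HEK293 line, RGS4 induced by doxycycline | probe or stimulus = carbachol at ECmax as muscarinic agonist stimulus | timing = dye loading 30 min 37 °C, buffer rest 30 min RT | signal = calcium dye Fluo4 fluorescence | evaluation = B score from integrated fluorescence ratio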
RGS4 inh: inhibitors of human RGS4; HEK293 M3R/RGS4 inducible, Fluo-4 calcium flux; stronger effect = higher value; triggered by carbachol at its EC20; 0.45% of 310,000 active; P49798; B-score at 10 µM; AID 463165;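 active = B-score, a plate-corrected calcium signal, over three deviations above library mean, with baseline fluorescence within five deviations of library mean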;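 also: RGS4 expression induced by doxycycline in cells with stable M3 receptor; B-score is computed from the integrated fluorescence ratio over baseline after carbachol; higher B-score means a larger calcium signal and so more RGS4 inhibition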
Target sequence (P49798 whole entry, looked up): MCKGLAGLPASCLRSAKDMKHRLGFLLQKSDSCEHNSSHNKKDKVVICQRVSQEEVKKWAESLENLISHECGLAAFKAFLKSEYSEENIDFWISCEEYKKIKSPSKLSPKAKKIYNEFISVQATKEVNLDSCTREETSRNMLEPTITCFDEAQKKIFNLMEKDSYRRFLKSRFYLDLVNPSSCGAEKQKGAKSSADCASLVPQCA
MrgX1 antagonist: antagonists of human MrgX1 receptor; Q96LB2; MRGX1-HEK293 calcium flux, Fluo-4, BAM8-22 antagonism; stronger effect = lower value; B-score at 10 µM; 1.3% of 310,000 active;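 active = calcium-response B-score plate-corrected more than 3 library SD below zero, starting fluorescence within 5 deviations, no agonist response on first addition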;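 also: peak minus trough fluorescence over baseline after final BAM8-22 challenge near maximal dose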
MrgX1 allo act: allosterically activates human MrgX1 receptor signaling. 0.63% of 310,000 active. B-score at 10 µM. MrgX1-HEK293, Fluo-4 calcium flux, FDSS; stronger effect = higher value;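 active = plate-corrected calcium response at least 3 library SD above typical, normal starting fluorescence, not activating the receptor alone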;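 also: compound read alongside a low EC10 to EC30 dose of BAM8-22 agonist; peak minus trough fluorescence over baseline measured at the second addition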
Active calls of the source: *; i = inactive; . = no result shown; ! = repeats disagree.

SMILES | MrgX1 agonist | RGS4 pot | RGS4 inh | MrgX1 antagonist | MrgX1 allo act
Clc1cccc(/C=N/N2CCN(Cc3ccccc3)CC2)c1 | i | i | i | i | i
CC(C)CN(CCNC(=O)CN1N=C(c2ccc(Cl)cc2)CCC1=O)CC(C)C | i | i | i | i | i
CCN1CCN(CCCNC(=O)c2ccc(NC(=O)C3=C(C)OCCS3)cc2)CC1 | i | i | i | i | i
CC(C)CCN1C(=O)c2ccc(C(=O)Nc3ccccc3C(=O)O)cc2C1=O | i | -7.1* | i | i | i
COc1cc(-c2nc3ccccn3c2NCc2ccccc2)ccc1SC1CCCCC1 | i | i | i | i | i
CC(C)(C)OC(=O)NCc1n[nH]c(=S)n1C1CC1 | i | i | i | i | i
CCOC(=O)c1c(CSC(=N)N)n(-c2ccc(C)cc2)c2cc(Br)c(OC(C)=O)cc12 | i | i | i | -7.6* | i
Cc1ccccc1NC(=O)CCCN1C(=O)C2CC=CCC2C1=O (configuration not stated) | i | i | i | i | i
O=C(COC(=O)c1cccc([N+](=O)[O-])c1)c1ccc(OCc2ccccc2)cc1 | i | -8.4* | i | i | i
Cc1ccc(C(=O)N/C(=C/c2cccnc2)C(=O)NCc2ccco2)cc1 | i | i | i | i | i
Cc1ccc(OCC(=O)Oc2ccc(C)c(C)c2)cc1 | i | i | i | i | i
CC1CCCN(C(=O)COc2ccc(Nc3ccccc3)cc2)C1 (configuration not stated) | i | i | i | i | i
COc1ccc(Cc2noc(CN(C)CC(O)c3ccccc3)n2)cc1OC (configuration not stated) | i | i | i | -5.2* | i
CCN(CC)CCNC(=O)c1ccc(NC(=O)c2cccc(S(=O)(=O)N3c4ccccc4CC3C)c2)cc1 (configuration not stated) | i | -8.4* | i | i | i
O=C(OCn1nnc2ccccc2c1=O)c1ccc(O)cc1 | i | i | i | i | 12*
NC(=O)c1ccc[n+]([C@H]2O[C@@H](COP(=O)([O-])OP(=O)(O)OC[C@H]3O[C@@H](n4cnc5c(N)ncnc54)[C@H](O)[C@@H]3O)[C@H](O)[C@@H]2O)c1 | 34* | . | . | i | i
C=CCSc1nnc(C)c(/C=C/Nc2ccc(Cl)cc2)n1 | i | -7.5* | i | i | i
CC(NC(=O)CN(C)CC(=O)Nc1ccc(Cl)c(C(F)(F)F)c1)c1ccccc1 (configuration not stated) | i | i | i | i | i
O=C(CSc1nc(-c2ccccc2)nn1C(=O)c1ccccc1)Nc1cccc([N+](=O)[O-])c1 | i | i | i | -4.8* | i
CC1=NNC(=O)/C1=C\c1cn(-c2ccccc2)nc1-c1cccs1 | i | i | i | -6.5* | i
CC(CSc1nc2ccccc2s1)Cn1c(N2CCCC2)nc2c1c(=O)[nH]c(=O)n2C (configuration not stated) | i | i | i | i | i
COc1ccc(C(=O)NC2CC3CCCC(C2)N3Cc2ccccc2)cc1OC (configuration not stated) | i | i | i | i | i
CCCCC(=O)NC(=S)NNC(=O)CCc1ccccc1 | 49* | i | i | i | i
N#CC1=C(N)SC(N)=C(C#N)C1c1cccc(O)c1 | 39* | i | i | i | i
O=Cc1cccn1-c1nccc(-c2ccco2)n1 | i | i | i | i | i
SMILES | MrgX1 agonist | RGS4 pot | RGS4 inh | MrgX1 antagonist | MrgX1 allo act
CCOC(=O)c1sc(NC(=O)CSc2nc3c(c(=O)n2-c2ccc(C)cc2)SCC3)c(C(=O)OCC)c1C | i | i | i | i | i
CC(CN1CCCCC1)C(=O)NNC(=O)C12CC3CC(CC(C3)C1)C2 (configuration not stated) | i | i | i | i | 7.6*
COc1cccc(CNc2ccccn2)c1O | i | i | i | i | i
Cc1ccc2c(c1)N(C(=O)CSc1nncn1C)C(C)(C)c1ssc(=S)c1-2 | i | -8.7* | i | i | i
CCCCCCn1nc(C(=O)N(CCOC)c2c(N)n(CCCC)c(=O)[nH]c2=O)c2ccccc2c1=O | i | i | i | i | i
COc1ccc(Br)cc1C(C[N+](=O)[O-])c1c(N)n(C)c(=O)n(C)c1=O (configuration not stated) | i | i | i | i | i
CC1(C)CC(=O)c2c(O)cc(O)cc2O1 | i | i | i | i | i
CSc1ccc(C2C(C(=O)c3ccco3)=C(O)C(=O)N2c2nnc(SC)s2)cc1 (configuration not stated) | i | i | i | -5.4* | i
O=C(CNC(=O)c1ccc2c(=O)n3c(nc2c1)CCC3)Nc1ccc(F)c(F)c1 | i | i | i | i | i
CC(=O)Nc1sc(NC(=O)c2ccco2)nc1-c1cccs1 | i | i | i | i | i
Cc1ccc2nc(-c3ccccc3)cc(C(=O)N3CCN(c4ccccc4O)CC3)c2c1 | i | -8.6* | i | i | i
CCn1cc(C(=O)NCCCN2CCCC(C)C2)c(=O)c2cc(S(=O)(=O)N3CCc4ccccc4C3)ccc21 (configuration not stated) | i | -7.2* | i | i | i
CCOC(=O)C1CCCN(C2=NC(=O)/C(=C/c3ccc(O)c(OCC)c3)S2)C1 (configuration not stated) | i | i | i | -4.5* | i
Cc1ccc2nc(/C(C#N)=C/c3ccc(-c4ccccc4C(=O)O)o3)[nH]c2c1 | 33* | i | i | i | i
COc1cc(Cn2c(=O)c3c(OC)c(C)cnc3n(C)c2=O)cc(OC)c1 | i | i | i | i | i
O=C(Cn1cnc2ccccc2c1=O)c1cccs1 | i | i | i | i | i
OC[C@H]1OC(O)[C@H](O)[C@@H]1O (some centres not stated) | i | . | . | i | i
Fc1cnc(N/N=C/c2ccc(-c3ccc(Br)cc3)o2)nc1N1CCOCC1 | i | -7.8* | i | i | i
O=C(c1ccco1)N1CCN(c2ncnc3scc(-c4ccc(F)cc4)c23)CC1 | i | i | i | i | i
N#Cc1c(N(CCO)CCO)nc(N)c2c(N)nc3c(c12)CC(=O)N3Cc1cccs1 | i | i | i | -4.5* | i
Cc1ccccc1CCN1CCCC(CN(C)C(=O)C(=O)c2ccco2)C1 (configuration not stated) | i | i | i | i | i
CC(=O)Oc1ccc(N(C(C)=O)S(=O)(=O)c2ccc(C)c([N+](=O)[O-])c2)cc1 | i | i | i | i | i
COC(=O)[C@H](Cc1ccccc1)NC(=O)NCCc1ccccc1F | i | i | i | i | i
